Source: ChEMBL document CHEMBL1833958, “Anti-AIDS agents 87. New bio-isosteric dicamphanoyl-dihydropyranochromone (DCP) and dicamphanoyl-khellactone (DCK) analogues with potent anti-HIV activity” (Bioorg Med Chem Lett, 2011)

What was measured:
[1] = tested on: Human immunodeficiency virus 1; experiment: Antiviral activity against Human immunodeficiency virus 1 NL4-3 infected in human TZM-bl cells assessed as inhibition of viral replication after 48 hrs by luciferase reporter gene assay; type: functional, organism-based; details: Human immunodeficiency virus 1, NL4-3, TZM-bl
Outline: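 Single-round infection of TZM-bl cells with HIV-1 NL4-3 at 200 TCID50, mixed with test samples at eight four-fold serial dilutions in growth medium. After 48 h, medium is removed and luciferase reagent added. Luminescence is then read. EC50 is the concentration giving 50% reduction in RLU versus virus control wells, after background RLU subtraction.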

[2] = Cytotoxicity against human TZM-bl cells assessed as inhibition of cell growth; type: cell-based
Outline: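 Uninfected TZM-bl cells exposed to test samples. CC50 is the concentration inhibiting cell growth by 50%.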

[3] = Therapeutic index, ratio of CC50 for human TZM-bl cells to EC50 for HIV1 NL4-3; type: cell-based; details: read-out: Ratio CC50/EC50
Outline: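 TI calculated as CC50 (uninfected TZM-bl growth inhibition) divided by EC50 (NL4-3 replication inhibition in TZM-bl luciferase reporter assay).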

**Q.** Which results are given for `CCc1cc(=O)c2ccc3c(c2o1)[C@@H](OC(=O)C12CCC(C)(C(=O)O1)C2(C)C)[C@@H](OC(=O)C12CCC(C)(C(=O)O1)C2(C)C)C(C)(C)S3` (stereo partly drawn)?
**A.** EC50 [1]: 54 nM; CC50 [2]: 5400 nM; selectivity ratio [3]: 100

**Q.** What does the source list for `Cc1cc(=O)oc2c3c(ccc12)SC(C)(C)[C@H](OC(=O)[C@@]12CC[C@@](C)(C(=O)O1)C2(C)C)[C@@H]3OC(=O)[C@@]12CC[C@@](C)(C(=O)O1)C2(C)C`?
**A.** EC50 [1]: 128 nM; selectivity ratio [3]: > 238

**Q.** With `Cc1cc(=O)oc2c3c(ccc12)SC(C)(C)[C@@H](OC(=O)[C@@]12CC[C@@](C)(C(=O)O1)C2(C)C)[C@H]3OC(=O)[C@@]12CC[C@@](C)(C(=O)O1)C2(C)C` as the molecule, how does the EC50 [1] read?
**A.** 8590 nM

**Q.** And the CC50 [2]?
**A.** > 30600 nM

**Q.** And the selectivity ratio [3]?
**A.** > 3.6

**Q.** What does the source list for `CCc1cc(=O)c2ccc3c(c2o1)[C@@H](OC(=O)C12CCC(C)(C(=O)O1)C2(C)C)[C@@H](OC(=O)C12CCC(C)(C(=O)O1)C2(C)C)[C@H](C)O3` (stereo partly drawn)?
**A.** EC50 [1]: 30 nM; CC50 [2]: 4550 nM; selectivity ratio [3]: 153

**Q.** For `CCc1cc(=O)c2ccc3c(c2o1)[C@@H](OC(=O)C12CCC(C)(C(=O)O1)C2(C)C)[C@@H](OC(=O)C12CCC(C)(C(=O)O1)C2(C)C)[C@H](C)S3` (stereo partly drawn), which EC50 [1] is on record?
**A.** 38 nM

**Q.** And the CC50 [2]?
**A.** 1840 nM

**Q.** What about the selectivity ratio [3] of the same molecule?
**A.** 48

**Q.** Which EC50 [1] does the source give for `CCc1cc(=O)c2ccc3c(c2o1)[C@H](OC(=O)C12CCC(C)(C(=O)O1)C2(C)C)[C@H](OC(=O)C12CCC(C)(C(=O)O1)C2(C)C)[C@@H](C)S3` (stereo partly drawn) here?
**A.** 184 nM

**Q.** What about the CC50 [2] of the same molecule?
**A.** 3830 nM

**Q.** What about the selectivity ratio [3] of the same molecule?
**A.** 20.8

**Q.** With `CCc1cc(=O)c2ccc3c(c2o1)[C@@H](OC(=O)C12CCC(C)(C(=O)O1)C2(C)C)[C@@H](OC(=O)C12CCC(C)(C(=O)O1)C2(C)C)C(C)(C)O3` (stereo partly drawn) as the molecule, how does the selectivity ratio [3] read?
**A.** 119
